# Source: the RNAGym collection of RNA variant scans (doi:10.1002/anie.201605470)
# B1: Osa-1-4 twister ribozyme (parent)
# chain: CCGCCUAACACUGCCAAUGCCGGUCCCAAGCCCGGAUAAAAGUGGAGGGGGCGG
# Variants of: B1
# Assay: self-cleavage, relative activity (ratio to wild type); higher = more cleavage; co-transcriptional
# Method in brief: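 For each read, cleavage status was taken from whether upstream sequence was present. The reads came from an Oryza sativa twister ribozyme of 54 nucleotides, whose DNA template was synthesised with 97 % wild-type base and 1 % of each other base at the 48 positions downstream of the cleavage site. The template was transcribed in vitro at 37 °C for 2 h with co-transcriptional self-cleavage, and the RNA was reverse-transcribed using a template-switching oligonucleotide, PCR-amplified and deep-sequenced. Relative activity is the fraction cleaved normalised to wild type.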
row,Variant,self-cleavage
1,A46C C25A,0.03
2,A46C C25G,0.02
3,A46C C25U,0.05
4,A46C G13C,0.01
5,A46C G13U,0.01
6,A46C G13A,0.02
7,A46C G22A,0.06
8,A46C G22U,0.04
9,A46C G22C,0.03
10,A46C G50C,0.08
11,A46C G50A,0.1
12,A46C G50U,0.09
13,A46C C21U,0.06
14,A46C C21A,0.06
15,A46C C21G,0.03
16,A46C U37G,0.09
17,A46C U37C,0.07
18,A46C U37A,0.05
19,A46C G34A,0.06
20,A46C G34C,0.05
21,A46C G34U,0.04
22,A46C C32U,0.04
23,A46C C32A,0.03
24,A46C C32G,0.03

row,Variant,self-cleavage
1,A46C G47C,0.02
2,A46C G47A,0.04
3,A46C G47U,0.04
4,A46C C26A,0.02
5,A46C C26U,0.05
6,A46C C26G,0.02
7,G45U G49A,0.04
8,G45U G49U,0.04
9,G45U G49C,0.02
10,G45U G54U,0.2
11,G45U G54A,0.1
12,G45U G54C,0.06
13,G45U U12G,0.07
14,G45U U12C,0.06
15,G45U U12A,0.06
16,A46C G30U,0.02
17,A46C G30C,0.02
18,A46C G30A,0.01
19,A46C C20U,0.07
20,A46C C20G,0.03
21,A46C C20A,0.04
22,A46C A8G,0.02
23,A46C A8U,0.03
24,A46C A8C,0.03

row,Variant,self-cleavage
1,G45U G47C,0.04
2,G45U G47U,0.06
3,G45U G47A,0.04
4,A46G,0.08
5,A46C,0.09
6,G45C U18G,0.09
7,G45C U18A,0.06
8,G45C U18C,0.1
9,G45U G48U,0.04
10,G45U G48A,0.04
11,G45U G48C,0.04
12,G45U,0.17
13,G45U U43G,0.06
14,G45U U43A,0.06
15,G45U U43C,0.06
16,A46C G48A,0.04
17,A46C G48C,0.03
18,A46C G48U,0.02
19,A46C G44A,0.05
20,A46C G44C,0.06
21,A46C G44U,0.06
22,A46C G53C,0.04
23,A46C G53U,0.08
24,A46C G53A,0.07

row,Variant,self-cleavage
1,A46C G23A,0.04
2,A46C G23U,0.03
3,A46C G23C,0.02
4,A46C G35C,0.04
5,A46C G35A,0.06
6,A46C G35U,0.05
7,A46C G54U,0.19
8,A46C G54C,0.08
9,A46C G54A,0.09
10,A46C C52A,0.07
11,A46C C52U,0.08
12,A46C C52G,0.09
13,A46C U18A,0.06
14,A46C U18C,0.06
15,A46C U18G,0.14
16,A46C U24G,0.01
17,A46C U24A,0.02
18,A46C U24C,0.04
19,G45U U18G,0.19
20,G45U U18C,0.14
21,G45U U18A,0.14
22,A46C A7U,0.02
23,A46C A7G,0.04
24,A46C A7C,0.03

row,Variant,self-cleavage
1,A46C C11U,0.05
2,A46C C11A,0.04
3,A46C C11G,0.03
4,G45U G53C,0.03
5,G45U G53A,0.07
6,G45U G53U,0.05
7,A46C G51A,0.07
8,A46C G51U,0.05
9,A46C G51C,0.04
10,A46C U43C,0.05
11,A46C U43A,0.06
12,A46C U43G,0.05
13,G45C U12C,0.05
14,G45C U12G,0.05
15,G45C U12A,0.06
16,A46C G45A,0.05
17,A46C G45U,0.02
18,A46C G45C,0.03
19,G45U G50U,0.09
20,G45U G50C,0.07
21,G45U G50A,0.12
22,G45C U37A,0.05
23,G45C U37C,0.08
24,G45C U37G,0.07

row,Variant,self-cleavage
1,A46C C31U,0.04
2,A46C C31A,0.01
3,A46C C31G,0.02
4,A46C C9G,0.05
5,A46C C9U,0.02
6,A46C C9A,0.03
7,G45U U37A,0.09
8,G45U U37C,0.17
9,G45U U37G,0.21
10,A46C C14U,0.03
11,A46C C14A,0.02
12,A46C C14G,0.03
13,A46C G19A,0.05
14,A46C G19U,0.04
15,A46C G19C,0.02
16,G45U U24C,0.04
17,G45U U24A,0.04
18,G45U U24G,0.02
19,A46C U12A,0.05
20,A46C U12C,0.04
21,A46C U12G,0.03
22,A46C C27U,0.04
23,A46C C27G,0.01
24,A46C C27A,0.03

row,Variant,self-cleavage
1,G45C U43G,0.04
2,G45C U43C,0.06
3,G45C U43A,0.06
4,G45C G54U,0.17
5,G45C G54C,0.07
6,A46C G42U,0.02
7,A46C G42A,0.04
8,A46C G42C,0.04
9,A46C C15G,0.04
10,A46C C15U,0.04
11,A46C C15A,0.03
12,G45U G51A,0.08
13,G45U G51U,0.05
14,G45U G51C,0.04
15,A46C C33U,0.03
16,A46C C33A,0.04
17,A46C C33G,0.02
18,G45C U24A,0.04
19,G45C U24C,0.02
20,G45C U24G,0.01
21,A46C G49U,0.04
22,A46C G49C,0.03
23,A46C G49A,0.04
